Assay outcomes as filed in PubChem BioAssay.
The list is not random: actives were taken first. Their share in the collection is about 2.4%.
TMEM16A act: TMEM16A chloride channel activators or potentiators, primary screen, cell-based, HTS; HEK293 TMEM16A/YFP-H148Q/I152L, iodide quench fluorescence; stronger effect = lower value; B-score at 10 µM; 340,000 compounds, 0.3% hits; AID 623877, 2012;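 active = fluorescence-ratio B-score plate-corrected deviation score at least 3 library SD below zero, with starting fluorescence score within 5 deviations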;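 note: channel opened by trigger with iodide after compound preincubation; score built on the fluorescence ratio of max minus min over baseline; more negative score means more quench and so TMEM16A activation or potentiation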
ANO1 block: TMEM16A chloride channel inhibitors, primary screen, cell-based, HTS; HEK293 TMEM16A/YFP iodide influx fluorescence, ionomycin; normalized B-score (activity score, 25-100; higher = stronger inhibition) at 10 µM; 310,000 compounds, 1.2% hits;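 active = ratio plate-corrected score three or more library SD toward inhibition, starting fluorescence score within five deviations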;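 note: score derived from kinetic fluorescence span divided by baseline fluorescence per well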
Apaf-1 inh: inhibitors of human Apaf-1 apoptosome, primary screen, biochemical, DEVD-Rh110 fluorescence, uHTS | AID 489030, 2010 | 330,000 compounds, 0.71% hits | Apoptotic protease-activating factor 1 (Homo sapiens), O14727 | reconstituted apoptosome caspase-3 activity | inhibition, % at 20 µM; active = inhibition of at least 40% at 20 µM;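 note: plate controls were DMSO wells for no effect and DEVD-CHO caspase inhibitor wells for full effect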
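Material: cell-free apoptosome with Apaf-1, procaspase-3 and caspase-9; Buffer or medium: Hepes pH 7.5 with detergent and BSA; Reagent: cytochrome c trigger plus (Z-DEVD)2-Rh110 caspase-3 substrate; Times: compound with Apaf-1, dATP, procaspase-3 30 min, then 50 min reaction, room temperature; Technique: Rh110 fluorescence intensity.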
FID counter: compounds displacing fluorescent DNA intercalator, primary screen, artefact control for HCV NS3 helicase inhibitor project, biochemical, FID fluorescence | DNA fluorescent intercalator displacement | inhibition, % at 7.9 µM | 290,000 compounds, 0.17% hits | AID 1845, 2009; in the data active = inhibition above about 37%;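 note: 0% = vehicle and 100% = reference compound; higher means more ethidium bromide displaced from hairpin DNA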
UBC13 polyUb: UBC13 polyubiquitin chain formation inhibitors, primary screen, biochemical, TR-FRET, uHTS. inhibition, % at 20 µM. 330,000 compounds, 0.47% hits; in the data active = inhibition above about 45%, passing the limit was not always enough
Target sequence (P61088 whole entry, looked up): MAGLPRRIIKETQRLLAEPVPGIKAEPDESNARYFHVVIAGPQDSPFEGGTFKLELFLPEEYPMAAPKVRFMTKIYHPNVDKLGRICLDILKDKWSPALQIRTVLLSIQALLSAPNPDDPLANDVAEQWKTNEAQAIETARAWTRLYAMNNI
Apaf-1 inh conf2: Apaf-1 inhibitors, single-dose retest, confirmation, biochemical, fluorescence, DEVD-Rh110, 20 µM; shares compounds with Apaf-1 inh; reconstituted apoptosome, caspase-3 DEVD-Rh110 fluorescence; inhibition, % at 20 µM; 1,800 compounds, 25% hits;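 active = mean inhibition of at least 40% at 20 µM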;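 note: plate controls were DMSO wells for no effect and DEVD-CHO caspase inhibitor control wells for full effect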
Rh110 interf inh: Rh110 fluorescence interference by putative Apaf-1 inhibitors, confirmation, artefact control for Apaf-1 inhibitor project, biochemical, 20 µM. shares compounds with Apaf-1 inh. quenched caspase reaction. activation (fluorescence interference), % at 20 µM. 1,800 tested, under 10 active;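 active = signal rise of 40% or more at 20 µM, treated as a fluorescence artifact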
Fluor interf inh: fluorescence interference of Apaf-1 inhibitor hits, dose response, artefact control for Apaf-1 inhibitor project; fluorescence interference counterscreen, Apaf-1 assay format; shares compounds with Apaf-1 inh; 460 tested, under 10 active; AID 588538, 2011; IC50, µM; call rule not given here
Starred values were filed as active, the others as inactive; i = inactive; . = no result given.

SMILES	TMEM16A act	ANO1 block	Apaf-1 inh	FID counter	UBC13 polyUb	Apaf-1 inh conf2	Rh110 interf inh	others
Nc1ccc2nc3c(c(Cl)c2c1)CCCC3	i	i	63.5*	-2.9	-2.2	22.6	1.8
Cn1c(-c2ccc(F)c(F)c2)cc2onc(-c3ccccc3)c2c1=O	i	i	5.7	.	4.4	.	.
Cc1c(NC(=O)c2ccc(S(=O)(=O)N(C)c3ccccc3)cc2)c(=O)n(-c2ccccc2)n1C	i	i	-14.3	-17.2	-5.8	.	.
CN(C)c1cc(N/N=C\c2ccccc2)nc(N(C)C)n1	i	i	94.8*	7.4	-28.6	88.6*	6.5	Fluor interf inh=>100
CCOc1cc(CNCCN2CCOCC2)ccc1OCc1ccccc1Cl	i	i	-21.0	24.3	18.3	.	.
O=C(Nc1nnc(C2CC2)s1)C1COc2ccccc2O1 (stereo not drawn)	i	i	6.2	-10.0	-4.8	.	.
O=C(NNc1cc(N2CCCC2)nc(N2CCCC2)n1)c1ccc([N+](=O)[O-])cc1	i	i	97.6*	-2.7	-73.0	75.7*	7.8	Fluor interf inh=>100
CCN1/C(=C/c2ccc3cc(C)ccc3[n+]2CC)Sc2cc(C)c(C)cc21	i	.	64.5*	-7.9	16.0	59.6*	-18.9	Fluor interf inh=>100
Cc1ccc(-n2nc3ccc(N)cc3n2)c(C)c1	i	i	68.1*	-2.8	-1.2	31.6	13.7
CCC(=O)NCc1cc(-c2nn(C)c(=O)c3ccccc23)ccc1C	i	i	-0.1	-13.3	7.9	.	.
COc1cccc(/C=N\NC(=O)C2C(=O)NCC2c2ccccc2)c1O (stereo not drawn)	i	i	-1.1	-14.1	12.7	.	.
c1cc2c3c(cccc3c1)NC1(CCCCCC1)N2	i	i	49.0*	2.9	-27.9	57.4*	-3.7	Fluor interf inh=>100
O=C(O)C1Nc2c(cccc2C(F)(F)F)C2C=CCC12 (stereo not drawn)	.	i	.	-10.9	.	.	.
c1ccc(CCN(Cc2ccccc2)C2CCN(C3CCCC3)CC2)cc1	i	i	1.4	15.5	-10.6	.	.
O=C1Nc2ccccc2Nc2ccc([N+](=O)[O-])cc21	i	i	43.0*	3.5	-66.5	32.8	1.5
COc1ccc(CN2C(=O)Cc3c2nc(N)c2c(N)nc(N4CCOCC4)c(C#N)c32)cc1	i	i	86.4*	-6.4	-5.6	25.1	21.6
O=C(Nc1ccc(N2CCCC2)cc1)C(Cl)c1ccccc1 (stereo not drawn)	i	i	65.0*	-8.4	-7.6	25.7	2.6
CCN1CCN(S(=O)(=O)c2ccc(Cl)c(C(=O)N(C)Cc3ccc(Cl)cc3Cl)c2)CC1	i	i	28.0	9.1	29.0	.	.
CCOc1ccccc1NC(=O)c1cc(-c2ccccn2)nc2ccccc12	i	.	52.8*	.	-8.0	15.2	6.7
COc1ccc(NC(=O)c2c[nH]n3c(=O)cc(C4CCN(C(=O)OC(C)(C)C)CC4)nc23)cc1Cl	i	i	41.7*	-21.7	-51.1	30.5	8.3
N#CC1=C(N)Oc2n[nH]c(-c3cccs3)c2C1c1ccsc1 (stereo not drawn)	i	i	82.9*	-6.8	-47.4	25.9	9.4
N#Cc1ccccc1NCc1ccccc1	i	i	9.6	-2.8	11.7	.	.
COc1cc2cc(NC(C)=O)cc(NCc3ccccc3)c2cc1OC	i	i	87.6*	-7.0	-30.3	40.0	0.1	Fluor interf inh=>100
Cc1cccc(C(C)C)c1NC(=O)CN1C(=O)NC2(CCc3ccccc32)C1=O (stereo not drawn)	i	i	3.2	.	2.3	.	.
O=C(O)c1cccc2c1C(=O)c1ccccc1C2=O	i	i	3.3	1.1	-6.2	.	.
SMILES	TMEM16A act	ANO1 block	Apaf-1 inh	FID counter	UBC13 polyUb	Apaf-1 inh conf2	Rh110 interf inh	others
CSc1ccccc1NC(=O)Nc1cccc(F)c1	i	i	-8.5	2.2	5.2	.	.
CC(=O)N1CCN(C(=S)NC(=O)C23CC4CC(CC(C4)C2)C3)CC1	i	i	47.5*	-6.2	-6.3	2.9	-7.7
O=C(C[C@H]1C[C@H](C(=O)N2CCCCC2)[C@@]2(CCc3ccccc3)c3[nH]c4ccc(Cl)cc4c3CCN2C1=O)NCCCn1ccnc1	.	.	60.6*	.	.	26.4	10.4
N#Cc1c(NC(=O)c2ccc(Br)o2)n(-c2ccccc2)c2nc3ccccc3nc12	i	i	96.4*	-16.8	-27.6	87.3*	-3.5	Fluor interf inh=>100
c1ccc(OCCSc2nnnn2-c2ccccc2)cc1	i	i	20.5	-12.8	2.6	.	.
CC(=O)c1ccc(OCCCC(=O)N2CCN(S(=O)(=O)c3ccc(C)cc3C)CC2)cc1	i	i	40.5*	.	27.5	31.7	0.2
C=C(C)CN1CCN(c2ccc(N3C(=O)CCCC3=O)cc2[N+](=O)[O-])CC1	i	i	-14.3	13.2	6.9	.	.
Cc1nonc1C(=O)N/N=C/c1ccc(O)c(O)c1	i	i	-5.4	0.5	13.9	.	.
N#CCC(=O)Nc1ccc(C(=O)OCC(=O)N2CCCC2=O)cc1	i	i	5.3	.	-3.8	.	.
O=C(COC(=O)CCN1C(=O)C2CC=CCC2C1=O)Nc1ccc([N+](=O)[O-])cc1 (stereo not drawn)	i	.	6.0	.	-15.6	.	.
Brc1ccc(-c2cn3nc4c(nc3n2)CCCC4)cc1	i	i	41.2*	-3.8	11.1	31.9	7.0
O=C1NCCCc2c1oc1ccc(O)cc21	i	i	0.5	0.6	-6.0	.	.
O=C(OCc1nnc(-c2ccccc2)o1)c1ccc([N+](=O)[O-])s1	i	.	47.2*	.	-3.5	20.6	-2.5
Cc1nn(CCc2nn[nH]n2)c2nc(-c3ccc(C4CCCCC4)cc3)cc(C(F)(F)F)c12	i	100*	59.7*	-19.1	-19.5	31.6	13.1
O=C1C(C2=C(O)c3ccccc3C2=O)=Nc2ccccc21	i	i	65.8*	-4.4	-93.9	99.1*	11.5	Fluor interf inh=>100
CN1/C(=C\C(=O)COC(=O)c2ccco2)C(C)(C)c2ccccc21	i	i	4.9	-22.9	-0.1	.	.
OCCCNc1ncnc2scc(-c3ccc(Cl)cc3)c12	i	i	3.3	-30.5	8.4	.	.
